Assay [1] deals with HT-29. In words: Growth inhibition of human HT-29 cells after 72 hrs by cell titer glo assay. Type of assay: functional, cell-based. The settings on record: HT-29, 72 h.
The target of assay [2] is T1, cGMP-specific 3',5'-cyclic phosphodiesterase (Homo sapiens, UniProt O76074). In words: Inhibition of human recombinant PDE5 at 100 uM after 1.5 hrs by fluorescent polarization assay. The essentials:
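Single 100 μM screening dose, run in triplicate. Purified PDE5 with 50 nM TAMRA-cGMP, 1.5 h at 30 °C, then IMAP binding reagent for 30 min at 30 °C. Percent inhibition from fluorescence polarization.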

Assay [3] relates to HT-29. Put plainly: Growth inhibition of human HT-29 cells at 100 uM after 72 hrs by cell titer glo assay. Type of assay: functional. The conditions noted are these: HT-29, 72 h, read-out: GI. The essentials:
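HT-29 cells in RPMI 1640/5% FBS, >95% viable at harvest, seeded 5000 cells/well and incubated 18–24 h before dosing at a single 100 μM screening dose (final DMSO 0.1%). Percent growth inhibition from CellTiter-Glo luminescence 72 h after treatment, triplicate wells.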

Assay [4] addresses T1, cGMP-specific 3',5'-cyclic phosphodiesterase. Put plainly: Inhibition of human recombinant PDE5 after 1.5 hrs by fluorescent polarization assay. The essentials:
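Purified PDE5 (5 μ/mL) treated with compound or vehicle plus 50 nM TAMRA-cGMP, incubated 1.5 h at 30 °C. IMAP binding reagent was then added for 30 min at 30 °C and fluorescence polarization read.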

In the assay on HT-29 [1], `COC(=O)[C@H]1Cc2c([nH]c3ccccc23)[C@H](c2ccccc2Br)N1C(=O)CCl` came in with an IC50 of over 100 µM. The Inhibition in assay [2] amounted to 47.9%.
On to `CN1CC(=O)N2[C@@H](c3ccccc3Br)c3[nH]c4ccccc4c3C[C@@H]2C1=O`, for which the inhibition of growth at 100 µM with HT-29 [3] was 61.7%. Further, the Inhibition in assay [2] was determined as 75.5%. Besides, in assay [4], the IC50 turned out to be 88000 nM.
For the compound `CCN1C(=O)[C@H]2Cc3c([nH]c4ccccc34)[C@H](c3ccccc3Br)N2C1=S`, the values for the IC50 (with HT-29 [1]; in assay [4]) were over 100 µM and 74000 nM, respectively. Moreover, the Inhibition in assay [2] turned out to be 82.8%.
`CCCCN1CC(=O)N2[C@@H](c3ccccc3Br)c3[nH]c4ccccc4c3C[C@H]2C1=O` came in with a concentration for half-maximal inhibition (IC50) in the assay on HT-29 [1] of over 100 µM. Also, in assay [2], the Inhibition was 69.1%.
With `CCN1C(=O)[C@@H]2Cc3c([nH]c4ccccc34)[C@H](c3ccccc3Br)N2C1=O`, the inhibition of growth at 100 µM in the assay on HT-29 [3] was 77.9%. For the same compound, the IC50 with HT-29 [1] amounted to 24 µM; in assay [4], 640 nM. In addition, the Inhibition in assay [2] was 89.5%.
In turn, `O=C1[C@H]2Cc3c([nH]c4ccccc34)[C@H](c3ccccc3Br)N2C(=O)CN1Cc1ccccc1` gave an IC50 in the assay with HT-29 [1] of over 100 µM. Further, in assay [2], the Inhibition was 69.4%.
Take `CN1CC(=O)N2[C@H](c3ccccc3Br)c3[nH]c4ccccc4c3C[C@H]2C1=O`: the IC50 with HT-29 [1] was 25.5 µM; in assay [4] it was 60 nM. Besides, the Inhibition in assay [2] came to 97.6%.
On to `CN1CC(=O)N2[C@H](c3ccccc3Br)c3[nH]c4ccccc4c3C[C@@H]2C1=O`, for which, in the assay on HT-29 [3], the inhibition of growth at 100 µM amounted to 50.4%. Besides, the Inhibition in assay [2] came to 96%. Besides, the IC50 in assay [4] was determined as 100 nM.
For the compound `O=C1[C@H]2Cc3c([nH]c4ccccc34)[C@@H](c3ccccc3Br)N2C(=O)CN1Cc1ccccc1`, the inhibition of growth at 100 µM in the assay on HT-29 [3] came out at 34.2%. In addition, the Inhibition in assay [2] turned out to be 91.9%. The IC50 in assay [4] came out at 3400 nM.
As to `CCN1C(=O)[C@H]2Cc3c([nH]c4ccccc34)[C@@H](c3ccccc3Br)N2C1=O`, the inhibition of growth at 100 µM with HT-29 [3] stood at 79.5%. The IC50 was 21 µM in the assay on HT-29 [1] and 290 nM in assay [4]. Besides, the Inhibition in assay [2] was found to be 98.7%.
Take `CCN1CC(=O)N2[C@@H](c3ccccc3Br)c3[nH]c4ccccc4c3C[C@H]2C1=O`: the Inhibition in assay [2] came out at 90.3%.
For `COC(=O)[C@@H]1Cc2c([nH]c3ccccc23)[C@H](c2ccccc2Br)N1C(=O)CCl`, the IC50 in the assay on HT-29 [1] was 4.1 µM. Besides, the Inhibition in assay [2] worked out at 35.8%.
In the same order, the values of `CCN1CC(=O)N2[C@H](c3ccccc3Br)c3[nH]c4ccccc4c3C[C@@H]2C1=O` are over 100 µM and 97%.
On to `COC(=O)[C@H]1Cc2c([nH]c3ccccc23)[C@@H](c2ccccc2Br)N1C(=O)CCl`, for which the IC50 in the assay with HT-29 [1] stood at 1.6 µM; in assay [4], 29000 nM. Also, the Inhibition in assay [2] is 86%.
For `CCN1C(=O)[C@@H]2Cc3c([nH]c4ccccc34)[C@@H](c3ccccc3Br)N2C1=O`, in the assay with HT-29 [3], the inhibition of growth at 100 µM came to 69.8%. For the same compound, the figures for the IC50 (in the assay with HT-29 [1]; in assay [4]) were 20 µM and 38 nM, respectively. Besides, the Inhibition in assay [2] came to 99.5%.
Consider `CCCCN1CC(=O)N2[C@@H](c3ccccc3Br)c3[nH]c4ccccc4c3C[C@@H]2C1=O`, for which the inhibition of growth at 100 µM in the assay on HT-29 [3] came out at 50.2%. In assay [2], the Inhibition is 66.7%.
With `O=C1[C@@H]2Cc3c([nH]c4ccccc34)[C@H](c3ccccc3Br)N2C(=O)CN1Cc1ccccc1`, in the assay on HT-29 [1], the IC50 was over 100 µM. The Inhibition in assay [2] is 48.7%.
As to `CCCCN1CC(=O)N2[C@H](c3ccccc3Br)c3[nH]c4ccccc4c3C[C@@H]2C1=O`, the inhibition of growth at 100 µM in the assay with HT-29 [3] was determined as 55.7%. Besides, in assay [2], the Inhibition stood at 99.7%. In assay [4], the IC50 stood at 260 nM.
In the same order, the values of `CCN1C(=O)[C@H]2Cc3c([nH]c4ccccc34)[C@H](c3ccccc3Br)N2C1=O` are 65.1%, 93% and 4000 nM.
As for `COC(=O)[C@@H]1Cc2c([nH]c3ccccc23)[C@H](c2ccccc2Br)N1`, in the assay on HT-29 [3], the inhibition of growth at 100 µM is 92.8%. In the assay with HT-29 [1], this compound yielded an IC50 of 26 µM. Further, the Inhibition in assay [2] came out at 46%.
For `CCN1CC(=O)N2[C@@H](c3ccccc3Br)c3[nH]c4ccccc4c3C[C@@H]2C1=O`, in the assay with HT-29 [3], the inhibition of growth at 100 µM is 65.6%. Moreover, the Inhibition in assay [2] came to 91.7%.
On to `CN1CC(=O)N2[C@@H](c3ccccc3Br)c3[nH]c4ccccc4c3C[C@H]2C1=O`, for which the inhibition of growth at 100 µM in the assay on HT-29 [3] was 76.1%. Further, the IC50 in the assay on HT-29 [1] is 27 µM; in assay [4], 2800 nM. Also, the Inhibition in assay [2] was 92.7%.
Take `CCN1C(=O)[C@@H]2Cc3c([nH]c4ccccc34)[C@@H](c3ccccc3Br)N2C1=S`: the IC50 was found to be 22.5 µM in the assay on HT-29 [1] and 6100 nM in assay [4]. Besides, in assay [2], the Inhibition came to 93.5%.
As to `CCN1CC(=O)N2[C@H](c3ccccc3Br)c3[nH]c4ccccc4c3C[C@H]2C1=O`, the inhibition of growth at 100 µM with HT-29 [3] worked out at 47.2%. Besides, the Inhibition in assay [2] was 89.2%.
For `COC(=O)[C@@H]1Cc2c([nH]c3ccccc23)[C@@H](c2ccccc2Br)N1C(=O)CCl`, the Inhibition in assay [2] stood at 47.9%.
As to `COC(=O)[C@H]1Cc2c([nH]c3ccccc23)[C@H](c2ccccc2Br)N1`, the inhibition of growth at 100 µM with HT-29 [3] turned out to be 85%. For the same compound, inhibition in the assay on HT-29 [1] was half-maximal at 78 µM (IC50). In assay [2], the Inhibition was determined as 21.5%.
`O=C1[C@@H]2Cc3c([nH]c4ccccc34)[C@@H](c3ccccc3Br)N2C(=O)CN1Cc1ccccc1`: the figures for the IC50 (in the assay with HT-29 [1]; in assay [4]) were over 100 µM and 40 nM, respectively. Further, the Inhibition in assay [2] was 100%.
With `COC(=O)[C@@H]1Cc2c([nH]c3ccccc23)[C@@H](c2ccccc2Br)N1`, the inhibition of growth at 100 µM in the assay on HT-29 [3] came to 57.5%. In addition, in assay [2], the Inhibition came to 91.1%. For the same compound, the IC50 in assay [4] came out at 3100 nM.
Consider `COC(=O)[C@H]1Cc2c([nH]c3ccccc23)[C@@H](c2ccccc2Br)N1`, for which the inhibition of growth at 100 µM in the assay with HT-29 [3] amounted to 89%. Also, the IC50 with HT-29 [1] stood at 48 µM; in assay [4] it was 5600 nM. In addition, in assay [2], the Inhibition turned out to be 85.5%.
`CN1CC(=O)N2[C@H](c3ccc4c(c3)OCO4)c3[nH]c4ccccc4c3C[C@@H]2C1=O` yielded an IC50 in the assay with HT-29 [1] of over 100 µM. Further, in assay [2], the Inhibition came to 100%.
As for `CCCCN1CC(=O)N2[C@H](c3ccccc3Br)c3[nH]c4ccccc4c3C[C@H]2C1=O`, the values for the IC50 (in the assay on HT-29 [1]; in assay [4]) were over 100 µM and 50 nM, respectively. The Inhibition in assay [2] stood at 93.8%.
